# High-throughput results as filed in PubChem.
# The list is a sample of the results.
# PGC1a Ac signal: raises PGC1a acetylation signal in U2OS cells. U2OS PGC1a acetylation AlphaScreen, overnight. activation, % at 15.6 µM. 350,000 compounds, 0.21% hits;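 active = every replicate reaching activation of at least 50%, whatever the mean replicate activation; inconclusive = replicates that disagree or another doubt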;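 note: hits raise the AlphaScreen acetylation signal above neutral controls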
#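 Test system: U2OS cells expressing flag-PGC1a plus GCN5; Amount: 7000 U2OS cells per well; Compound: single test concentration per compound; Incubation: compound overnight at 37 °C, each detection step 1 h RT; Signal: AlphaScreen lysate read.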
# Hep G6PC suppr: PGC-1a acetylation activator altering hepatocyte G6PC expression | shares compounds with PGC1a Ac signal | primary mouse hepatocytes, G6PC mRNA qPCR, forskolin | G6PC suppression (normalized activity, % of positive control; higher = more suppression), % at 26 µM | 240 tested, under 10 active;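 active = dose curves showing G6PC suppression whose half-maximal dose is at most twice the top valid dose; inconclusive = flat curves with moderate negative activity, or unreliable fits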;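 note: G6PC expression relative to GAPDH housekeeping gene as delta delta Ct; 0% = median of neutral control wells and 100% = median of positive control wells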
# PCK1 hep suppr: PGC-1a acetylation activators affecting PCK1 expression in hepatocytes; shares compounds with PGC1a Ac signal; primary mouse hepatocytes, PCK1 mRNA qPCR, forskolin-stimulated; PCK1 expression decrease, unspecified at 26 µM; 230 tested, under 10 active;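 active = compounds lowering PCK1 expression whose fitted half-maximal concentration is at most twice the top tested dose; inconclusive = flat fit with moderate opposite-direction effect, or poor fit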;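 note: values are delta delta Ct of PCK1 relative to GAPDH; higher delta delta Ct means lower PCK1 expression so positive values indicate hits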
# PGC1a hep suppr: hepatocyte PGC-1a expression change via PGC-1a acetylation activation; max activity (PGC-1a expression decrease), %; primary mouse hepatocytes, PGC-1a mRNA qPCR, forskolin; top dose 26 µM; shares compounds with PGC1a Ac signal; AID 743467; 240 tested, under 10 active;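 active = compound lowering PGC-1a expression with fitted half-maximal concentration at most twice its top tested dose; inconclusive = flat curve with moderate opposite-direction effect, or poor fit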;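 note: 0% = neutral control wells median and 100% = positive control wells median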
# * hit, by the source's call; i = inactive; ? = inconclusive; / = not tested or not shown; [ ] = dose if it differs, or a comment.
SMILES,PGC1a Ac signal,Hep G6PC suppr,PCK1 hep suppr,PGC1a hep suppr
OCC1OC(Oc2c(Br)cc(Br)cc2Br)C(O)C(O)C1O (stereo unspecified),-63,/,/,/
C[C@@H]1CN([C@@H](C)CO)C(=O)c2ccccc2-c2ccccc2CO[C@@H]1CN(C)C(=O)Nc1cccc(Cl)c1Cl,-41,/,/,/
CCN(CC(=O)NCc1ccc(Cl)cc1)C(=O)CSCC(=O)Nc1ccc(C)cc1,?,-12,34,60
O=c1c2cccnc2n(-c2ccccc2)n1Cc1ccc(Cl)cc1,-101,/,/,/
CCOC(=O)C1CCCN(S(=O)(=O)c2ccc3c(c2)NC(=O)CO3)C1 (stereo unspecified),92*,-23,/,?
C/C(=N/NC(=O)CNC(=O)c1cccnc1)c1ccc([N+](=O)[O-])cc1,-43,/,/,/
COc1ccc(Br)cc1CNc1ccccc1,-40,10,50,28
COc1ccc(-c2onc(C)c2-c2ccc(C(=O)OC(C)C)o2)c(O)c1,-74,/,/,/
O=C(NCC1CC1)Nc1ccccc1F,-83,/,/,/
Cc1cc(C)cc(C(=O)Nc2ccc3[nH]c(=O)[nH]c3c2)c1,-48,/,/,/
Cc1cc(C)n(CCc2nc3c4ccccc4n(CC#N)c(=O)n3n2)n1,-41,/,/,/
O=C(C(Cc1ccccc1)n1cccc1)N1CCN(c2ccccc2)CC1 (stereo unspecified),?,-81,-4.9,29
C[C@@H]1CN([C@H](C)CO)C(=O)c2cc(NC(=O)Nc3ccc(F)cc3)ccc2O[C@@H](C)CCCCO[C@@H]1CN(C)C(=O)NC1CCCCC1,-53,/,/,/
CCn1c(C(=O)NC2CCC(C)CC2)cc2sccc21 (stereo unspecified),-44,/,/,/
O=C(CN1CCOCC1)N[C@H]1CC[C@H](CCNC(=O)Nc2cc(F)ccc2F)O[C@H]1CO,-53,/,/,/
C=CCNS(=O)(=O)c1cccc2cc(C(=O)O)c(O)cc12,-95,/,/,/
CCn1c(Oc2ccccc2F)nc2c1c(=O)n(C)c(=O)n2C,-40,/,/,/
C[C@@](Cc1ccc(O)c(O)c1)(NN)C(=O)O,-62,/,/,/
COC(=O)c1nn(-c2ccccc2)ccc1=O,-44,/,/,/
c1ccc(CN2OCC3Cn4c(nc5ccccc54)C32)cc1 (stereo unspecified),-41,/,/,/
OC[C@@H]1CN(Cc2ccccc2)C[C@H](n2cnc3c(NCc4ccco4)ncnc32)O1,-101,/,/,/
O=c1[nH][nH]c(-c2ccccc2)c1C=Nc1ccccc1Cl,-41,/,/,/
Cc1ccccc1S(=O)(=O)N[C@@H]1CC[C@@H](CCn2cc(Cc3ccccc3)nn2)O[C@H]1CO,-61,/,/,/
COc1ccccc1C(NC(C)=O)c1cc(Cl)c2cccnc2c1O (stereo unspecified),-46,/,/,/
Cc1ccc(NC(=O)CN2CCC(NC(=O)Cc3ccccc3)CC2)c(C)c1,141*,23,14,38
SMILES,PGC1a Ac signal,Hep G6PC suppr,PCK1 hep suppr,PGC1a hep suppr
C[C@H]1CN([C@@H](C)CO)C(=O)c2cc(-c3cccc(C(=O)N(C)C)c3)cnc2O[C@@H]1CN(C)S(=O)(=O)c1ccc(F)cc1,-21,/,/,/
O=C(CN1CCC(n2nnc3cc(C(F)(F)F)ccc32)CC1)NCc1cccs1,/,14,22,52
CCn1cnc2cc(NCc3ccc(N(C)C)cc3)ccc21,-40,243,/,?
C[C@H]1CN([C@@H](C)CO)C(=O)c2cc(NC(=O)Nc3cccc4ccccc34)ccc2O[C@H]1CN(C)S(=O)(=O)c1ccc(Cl)cc1,-41,/,/,/
C[C@@H]1CN([C@@H](C)CO)C(=O)c2c(c3ccccc3n2C)-c2ccccc2CO[C@@H]1CN(C)C(=O)Nc1cccc(C(F)(F)F)c1,79*,103[23.5 µM],45[23.5 µM],58
O=C1C2C3CCC(C3)C2C(=O)N1CNc1ccc(F)cc1 (stereo unspecified),-47,/,/,/
CN(C)c1nc(SCCOC(=O)COc2ccc(Cl)cc2Cl)nc(N(C)C)n1,-52,/,/,/
COc1ccc(N=C2C(=Nc3ccc(OC)cc3)N(c3ccc(OC)cc3)C(=S)N2C(=O)c2ccc(OC)cc2)cc1,-46,/,/,/
Cc1ccc2[nH]c(=O)c(CN(Cc3ccc4c(c3)OCO4)Cc3nnnn3C3CCCC3)cc2c1,58*,27,85,65
COc1cc(NC(=O)c2cccs2)c(OC)cc1NC(=O)CCC(=O)Nc1ccc2ncccc2c1,366*,189,?,?
COc1ccccc1-c1ccc2c(c1)C(C)(Cc1ccc(OC(F)(F)F)cc1)C(=O)N2 (stereo unspecified),?,-17,52,51
O=C(CCCn1c(=O)[nH]c2cc(Cl)ccc2c1=O)NCCC1=CCCCC1,73*,60,?,-24
COC(=O)c1cc2ccsc2n1CC(=O)Nc1cc(Cl)ccc1OC,59*,24,314,119
CC(=O)c1cccc(N(C(=O)c2cnccn2)C(C(=O)NCc2ccccc2)c2ccco2)c1 (stereo unspecified),96*,45,129,188
CC12CCC(C1)C(C)(C)C2NS(=O)(=O)c1ccc(F)cc1 (stereo unspecified),?,19,/,?
CCCOc1ccc(C(=O)Nc2cccnc2)cc1,77*,-38,57,54
Cc1cc(C)c2nc(N(CCCN(C)C)C(=O)c3ccc(S(=O)(=O)N4CCCCCC4)cc3)sc2c1,64*,i,183,41
CCn1nc(C)c(CN2CCc3c([nH]c4ccccc34)C2C(C)(C)C)c1C (stereo unspecified),150*,-24,?,51
CC(C)(C)c1ccc(OCC(=O)NNC(=O)Nc2ccccc2)cc1,-43,/,/,/
Cc1[nH]nc2ncc(C(=O)c3ccccc3O)cc12,-45,/,/,/
Cc1nc2ncnn2c(C)c1CCC(=O)N1CCN(c2ccccn2)CC1,-43,/,/,/
NCCCn1c(C(=O)c2cc(Cl)c(N)c(Cl)c2)c2ccc([N+](=O)[O-])cc2[n+]1[O-],-54,/,/,/
CCN(CC)c1ccc(C(=C2C=CC(=[N+](CC)CC)C=C2)c2ccc(N(CC)CC)cc2)cc1,-83,/,/,/
C#CC(=O)N(c1ccc(OC)cc1OC)C(C(=O)NC1CCCC1)c1cccs1 (stereo unspecified),-95,/,/,/
CC(=O)Nc1ccc2c(CSc3nncs3)cc(=O)oc2c1,-47,/,/,/
SMILES,PGC1a Ac signal,Hep G6PC suppr,PCK1 hep suppr,PGC1a hep suppr
O=S(=O)(NC12CC3CC(CC(C3)C1)C2)c1ccc(F)cc1,60*,-27,28,50
C[C@@H]1CN([C@@H](C)CO)C(=O)c2c(c3ccccc3n2C)-c2ccccc2CO[C@@H]1CN(C)C(=O)Nc1ccc(F)cc1,?,-2[23.5 µM],42[23.5 µM],32
Cc1c(Cl)cccc1NS(=O)(=O)c1ccc2c(c1)C1C=CCC1C(c1ccc(C(=O)O)cc1)N2 (stereo unspecified),-107,/,/,/
CC1CCCC=CC2CC(OC(=O)CN(C)C)CC2C(O)C=CC(=O)O1 (stereo unspecified),-67,/,/,/
CC(C)CC#Cc1ccc2c(c1)O[C@H](CN(C)Cc1ccccc1)[C@@H](C)CN([C@H](C)CO)S2(=O)=O,-52,/,/,/
CC(=O)Nc1sc2c(c1-c1nc3ccccc3s1)CN(C(C)C)CC2,-52,/,/,/
CCOc1ccccc1NC(=O)c1ccc2ccccc2c1,-88,/,/,/
COc1ccc(-c2cc(-c3ccccc3O)[nH]n2)cc1OC,95*,17,55,31
COc1ccc(C(=O)Nc2ccc(S(=O)(=O)Nc3cc(C)nc(C)n3)cc2)cc1,-43,/,/,/
Cc1cc(C=O)c(C)n1-c1ccc(NC2CCCC2)c([N+](=O)[O-])c1,-50,/,/,/
COc1ccc(C2c3[nH]c4ccccc4c3C[C@H]3C(=O)N(c4ccccc4C(=O)N4CCC[C@@H]4C(=O)O)C(=O)N23)cc1 (stereo partly specified),-44,/,/,/
CC1CCCCC1NC(=O)C1CCN(C(=O)NC2CCCCC2)CC1 (stereo unspecified),-51,/,/,/
CCOC(=O)c1c(NC(=O)c2ccoc2C)sc2c1CCC2,-57,/,/,/
COc1ccc(CN2CCn3ncc(C(=O)Nc4ccccc4)c3C2=O)cc1,-129,88,39,53
Cc1noc(C)c1NC(=O)Nc1cccc2c1O[C@H](CN(C)Cc1ccc(Oc3ccccc3)cc1)[C@H](C)CN([C@@H](C)CO)C2=O,-100,/,/,/
COc1ccc(-c2[nH]ncc2CN(C)C(C)c2ccon2)cc1F (stereo unspecified),-80,/,/,/
CCO[C@H]1OC(C(=O)N2CCCCCCC2)=C[C@@H](C2CCCCC2)[C@@H]1CCCO,84*,-2,62,51
